Assay outcomes (PubChem)
eIF4H inh – inhibitors of RNA binding by human eIF4H. Q15056. eIF4H fluorescence polarization binding assay. inhibition, % at 35 µM. actives 0.94% (n = 290,000). AID 2012;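 further: calls also rest on retests at 20 µM and on dose response follow-up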
PABP1 MLLE inh – blocks PAM2 peptide binding to the PABP1 MLLE domain; GST-MLLE / FITC-PAM2 fluorescence polarization; inhibition, % at 20 µM; actives 0.36% (n = 360,000); AID 588489; in the data active means inhibition above about 35%, passing the limit was not always enough;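 further: plate controls were DMSO wells with GST-MLLE for no effect and wells lacking GST-MLLE protein for full effect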
Target sequence (P11940 whole entry, looked up, the tested form may be a part): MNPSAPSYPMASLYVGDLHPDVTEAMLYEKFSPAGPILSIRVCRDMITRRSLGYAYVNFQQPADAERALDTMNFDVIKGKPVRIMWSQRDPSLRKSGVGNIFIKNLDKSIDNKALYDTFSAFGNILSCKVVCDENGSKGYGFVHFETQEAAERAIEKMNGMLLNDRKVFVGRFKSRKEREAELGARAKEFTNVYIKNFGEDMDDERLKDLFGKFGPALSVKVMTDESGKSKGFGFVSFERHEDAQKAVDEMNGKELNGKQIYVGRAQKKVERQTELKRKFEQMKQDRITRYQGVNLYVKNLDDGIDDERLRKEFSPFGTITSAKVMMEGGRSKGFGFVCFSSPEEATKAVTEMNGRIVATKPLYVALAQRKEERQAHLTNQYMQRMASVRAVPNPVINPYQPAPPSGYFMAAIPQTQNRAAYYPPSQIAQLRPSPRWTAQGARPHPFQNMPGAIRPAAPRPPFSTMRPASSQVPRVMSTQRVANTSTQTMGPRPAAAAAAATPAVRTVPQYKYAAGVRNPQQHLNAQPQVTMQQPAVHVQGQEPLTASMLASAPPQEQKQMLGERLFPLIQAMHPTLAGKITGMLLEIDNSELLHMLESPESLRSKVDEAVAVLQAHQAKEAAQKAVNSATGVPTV
HCV core dimer – HCV core protein dimerization inhibition. inhibition, % at 5 µM. AID 1899. actives 0.33% (n = 300,000). TR-FRET GST/Flag-core106 dimerization, 1536-well;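 active means inhibition above the mean of all tested compounds plus 3 SD, set per screening campaign, cut at about 45% in these data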
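Assay system – GST-tagged and Flag-tagged HCV core protein residues 1-106 · Quantity – core106 proteins, GST 13.5 nM and Flag 17 nM · Benchmarks – unlabelled core106 and no-GST-core106 wells · Read-out basis – percent inhibition of core106 dimerization signal · Detection – time-resolved FRET, ex 340 nm, em 617 and 671 nm · Schedule – 4 h at 22.5 °C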
HCV NS3 hel inh – HCV NS3 helicase inhibition. NS3 helicase DNA unwinding, Cy5 molecular beacon fluorescence. inhibition, % at 10.9 µM. actives 0.56% (n = 290,000). AID 1800;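 active means inhibition above the mean of all tested compounds plus 3 SD, set per campaign, cut at about 35% in these data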;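 further: 0% = DMSO wells and 100% = thioflavine S control wells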
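Assay system: hepatitis C virus NS3 helicase domain fragment enzyme. Also added: annealed dual-labelled DNA beacon duplex, ATP-started. Timing: 1 h reaction at 25 °C, ATP-initiated. Technique: Cy5 fluorescence at 0 and 60 min, beacon hairpin quenching. Evaluation: % inhibition of unwinding. Replication: one well per compound.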
PABP polyA inh – blocks human PABP binding to poly(A) RNA. actives 1% (n = 290,000). inhibition, % at 35 µM. AID 2014. fluorescence polarization. P11940;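 further: calls also rest on retests at 20 µM and on dose response follow-up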
DNA FID counter-1 – counter-screen for HCV NS3 helicase inhibitors: DNA intercalator displacement; inhibition, % at 7.9 µM; actives 0.17% (n = 290,000); DNA fluorescent intercalator displacement, fluorescence; in the data active means inhibition above about 37%;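 further: 0% = vehicle and 100% = reference compound; higher means more ethidium bromide displaced from hairpin DNA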
NS3 helicase cf – HCV NS3 helicase inhibition, confirmation assay; AID 1943; actives 31% (n = 1,600); NS3 helicase DNA unwinding, Cy5 molecular beacon fluorescence; shares compounds with HCV NS3 hel inh; inhibition, % at 10.9 µM;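 active means inhibition above the mean of all tested compounds plus 3 SD, cutoff set per campaign, cut at about 36% in these data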
DNA FID counter-2 – intercalator displacement, NS3 helicase counter-screen. shares compounds with HCV NS3 hel inh. DNA fluorescent intercalator displacement, fluorescence. inhibition, % at 7.9 µM. actives 4% (n = 1,600); in the data active means inhibition above about 37%;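 further: 0% = vehicle and 100% = reference compound; higher means more displacement of ethidium bromide from the DNA hairpin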
FID counter DR – DNA intercalator displacement in dose response; 120 tested, under 10 active; fluorescent intercalator displacement from DNA, fluorescence; IC50, µM; shares compounds with HCV NS3 hel inh
The depositor's hits bear a star; . = no result given. This is a sample that favours compounds with a hit; in the whole collection about 2% have one here. Unless noted, how the calls were made is not given here.

SMILES	eIF4H inh	PABP1 MLLE inh	HCV core dimer	HCV NS3 hel inh	PABP polyA inh	DNA FID counter-1	NS3 helicase cf	DNA FID counter-2	others
O=C(O)c1cccc(NC(=S)N/N=C/c2ccccc2OCc2ccc(Br)cc2)c1	42	30	31	42*	5	-23	63*	4
CCN(CC)C(=O)COC(=O)c1cc(-c2ccco2)nc2ccccc12	82*	19	.	44*	64*	-23	19	0
C=C1c2ccccc2NC(=S)N1Cc1ccc2c(c1)OCO2	-3	12	17	3	-14	4	.	.
CCc1cc(=O)oc2cc(C)c(CN3CCCCC3)c(O)c12	70*	34	16	36*	79*	-19	-24	-5
C[C@H](NC(=O)c1ncn2c1C(=O)N(C)CC2)C(=O)OC(C)(C)C	.	-9	.	.	.	.	.	.
CCc1ccc(/C=C/C(=O)C2C(=O)c3ccccc3C2=O)cc1	1	19	7	38*	8	-20	5	5
COc1ccc(N(CCCN2C(=O)c3cccc4cccc(c34)C2=O)C(=O)c2ccncc2)cc1	0	0	6	-7	6	-32	.	.
CCCCCOc1ccc(/C=c2\sc3nc(=O)c(-c4ccccc4)nn3c2=O)cc1OC	16	11	2	43*	-16	-24	72*	-20	FID counter DR=>79
COc1ccc(C2CC(=O)C(CS(=O)(=O)c3ccccc3)C(=O)C2)cc1 (centres undefined)	15	38	-2	43*	2	-11	-5	-36
Cc1c(N=C2N=C(NC(=O)NC(C)(C)C)c3ccccc32)c(=O)n(-c2ccccc2)n1C	-13	4	2	58*	0	1	-12	-33
CC1CC(C)CN(C(C(=O)NC2CCCCC2)c2cc3ccccc3o2)C1 (centres undefined)	.	-5	.	.	.	.	.	.
N#CC1(NC(=O)CSc2nnc(C3CC3)n2N)CCCCC1	.	1	.	.	.	.	.	.
Cc1ccc(S(=O)(=O)NC(=O)c2cc(C)n(C3CC3)c2C)cc1	3	8	-5	38*	-5	-22	-18	-7
Cc1ccccc1N1CCN(C2=NC(=O)/C(=C\c3cccs3)S2)CC1	-1	-5	24	-14	-4	-16	.	.
O=c1cc2oc3cc(O)c(O)cc3c(-c3ccccc3[N+](=O)[O-])c-2cc1O	50*	-11	-29	64*	34*	-19	109*	31	FID counter DR=>79
CN(C)c1ccc(N/C=C/C(=O)C(C)(C)C)cc1	9	2	-22	48*	-9	0	19	26
COc1cccc2[nH]c3c(=O)n(CCN(C)C)cnc3c12	0	-5	3	.	-15	.	.	.
Cn1c(N)c(C(=O)CSc2nnc(-c3c[nH]c4ccccc34)n2C2CC2)c(=O)[nH]c1=O	.	-49	.	.	.	.	.	.
COc1ccc(/C(O)=C2/C(=O)C(=O)N(c3ccccn3)C2c2ccc(C(C)C)cc2)cc1 (centres undefined)	-6	18	.	39*	5	-34	85*	-13	FID counter DR=>79
COc1ccc(OC)c(NC(=O)COc2cc(O)c3c(c2)OC(C)(C)CC3=O)c1	.	-6	.	.	.	.	.	.
